Reference: ChEMBL document CHEMBL1268902, “9-Dihydroerythromycin ethers as motilin agonists--developing structure-activity relationships for potency and safety” (Bioorg Med Chem, 2010)
≈ marks a conversion by molar mass, not a printed value.

What was measured:
hERG (KCNH2) [1] = molecular target: T1, hERG (KCNH2) (Homo sapiens, UniProt Q12809); assay: Inhibition of human ERG at 30 uM
[2] = Induction of contraction in rabbit smooth muscle at EC90 concentration after three cycles of administration and washout measured after 4th dose; assay type: functional, Oryctolagus cuniculus, Muscle tissue
Summary of the method: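 Rabbit smooth muscle contractility; drug applied at EC90 concentration through three cycles of administration and washout, tachyphylaxis reported as % contractility response then obtained.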

[3] = Induction of contraction in rabbit smooth muscle; assay type: functional, tissue-based, Oryctolagus cuniculus, Muscle tissue
Summary of the method: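 Rabbit smooth muscle contractility assay; EC50 taken as the concentration giving 50% of maximal possible contraction.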

Streptococcus pneumoniae = assay: Antibacterial activity against erythromycin-sensitive Streptococcus pneumoniae ATCC 6301; assay type: functional
Summary of the method: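 MIC determined by growth inhibition; routine screening used the highly erythromycin-sensitive strain S. pneumoniae ATCC6301.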

hERG (KCNH2) [4] = molecular target: T1, hERG (KCNH2); assay: Inhibition of human ERG at 300 uM

T1 sequence (Q12809 whole entry): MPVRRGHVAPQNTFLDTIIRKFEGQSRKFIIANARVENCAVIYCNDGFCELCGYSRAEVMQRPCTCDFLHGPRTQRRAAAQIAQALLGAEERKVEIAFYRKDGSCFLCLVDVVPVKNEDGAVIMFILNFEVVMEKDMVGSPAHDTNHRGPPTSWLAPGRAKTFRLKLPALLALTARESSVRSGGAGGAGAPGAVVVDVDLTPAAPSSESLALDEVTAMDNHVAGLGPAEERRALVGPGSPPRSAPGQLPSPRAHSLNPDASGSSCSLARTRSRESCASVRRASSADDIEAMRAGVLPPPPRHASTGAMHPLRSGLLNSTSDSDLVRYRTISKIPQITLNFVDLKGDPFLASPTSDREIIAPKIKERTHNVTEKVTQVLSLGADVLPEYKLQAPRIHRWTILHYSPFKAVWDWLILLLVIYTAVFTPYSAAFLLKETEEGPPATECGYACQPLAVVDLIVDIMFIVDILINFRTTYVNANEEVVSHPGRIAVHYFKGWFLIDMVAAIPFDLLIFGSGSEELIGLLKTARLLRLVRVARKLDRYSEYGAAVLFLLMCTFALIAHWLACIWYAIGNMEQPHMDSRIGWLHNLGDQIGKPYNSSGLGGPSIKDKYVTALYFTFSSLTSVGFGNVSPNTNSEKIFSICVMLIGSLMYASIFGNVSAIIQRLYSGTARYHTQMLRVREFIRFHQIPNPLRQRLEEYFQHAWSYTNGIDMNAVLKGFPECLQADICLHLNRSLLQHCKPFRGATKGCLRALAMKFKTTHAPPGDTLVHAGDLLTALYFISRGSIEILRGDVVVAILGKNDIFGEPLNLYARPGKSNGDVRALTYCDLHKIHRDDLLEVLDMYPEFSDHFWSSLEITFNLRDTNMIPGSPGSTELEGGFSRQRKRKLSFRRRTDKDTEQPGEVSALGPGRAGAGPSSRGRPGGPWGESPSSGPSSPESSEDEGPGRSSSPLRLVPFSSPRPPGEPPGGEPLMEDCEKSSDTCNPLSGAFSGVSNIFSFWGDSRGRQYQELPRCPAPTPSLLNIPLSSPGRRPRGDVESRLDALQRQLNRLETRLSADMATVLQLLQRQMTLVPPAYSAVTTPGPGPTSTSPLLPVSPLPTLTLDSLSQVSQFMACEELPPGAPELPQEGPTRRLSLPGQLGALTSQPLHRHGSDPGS

SMILES | inhibition at 30 µM (hERG (KCNH2) [1]) | Activity [2] | EC50 [3] | MIC (Streptococcus pneumoniae) | inhibition at 300 µM (hERG (KCNH2) [4])
CC[C@H]1OC(=O)[C@H](C)[C@@H](O[C@H]2C[C@@](C)(OC)[C@@H](O)[C@H](C)O2)[C@H](C)[C@@H](O[C@@H]2O[C@H](C)C[C@H](N(C)C(C)C)[C@H]2O)[C@](C)(O)C[C@@H](C)[C@H](OCCNC(=O)c2ccc3[nH]cnc3c2)[C@H](C)[C@@H](O)[C@]1(C)O | 71% | 94% | 0.037 µM | 128 µg/mL (≈ 135 µM) | 100%
CC[C@H]1OC(=O)[C@H](C)[C@@H](O[C@H]2C[C@@](C)(OC)[C@@H](O)[C@H](C)O2)[C@H](C)[C@@H](O[C@@H]2O[C@H](C)C[C@H](N(C)C(C)C)[C@H]2O)[C@](C)(O)C[C@@H](C)[C@H](OCc2ccncc2)[C@H](C)[C@@H](O)[C@]1(C)O | 68% | – | 0.42 µM | 128 µg/mL (≈ 150 µM) | 100%
CC[C@H]1OC(=O)[C@H](C)[C@@H](O[C@H]2C[C@@](C)(OC)[C@@H](O)[C@H](C)O2)[C@H](C)[C@@H](O[C@@H]2O[C@H](C)C[C@H](N(C)C(C)C)[C@H]2O)[C@](C)(O)C[C@@H](C)[C@H](OCCNC(C)=O)[C@H](C)[C@@H](O)[C@]1(C)O | 47% | 94% | 0.048 µM | > 128 µg/mL | 73%
CC[C@H]1OC(=O)[C@H](C)[C@@H](O[C@H]2C[C@@](C)(OC)[C@@H](O)[C@H](C)O2)[C@H](C)[C@@H](O[C@@H]2O[C@H](C)C[C@H](N(C)C(C)C)[C@H]2O)[C@](C)(O)C[C@@H](C)[C@H](OCCNC(=O)OC)[C@H](C)[C@@H](O)[C@]1(C)O | 40% | – | 0.13 µM | 128 µg/mL (≈ 148 µM) | 95%
CC[C@H]1OC(=O)[C@H](C)[C@@H](O[C@H]2C[C@@](C)(OC)[C@@H](O)[C@H](C)O2)[C@H](C)[C@@H](O[C@@H]2O[C@H](C)C[C@H](N(C)C(C)C)[C@H]2O)[C@](C)(O)C[C@@H](C)[C@H](OCc2nccs2)[C@H](C)[C@@H](O)[C@]1(C)O | 61% | – | 0.29 µM | 128 µg/mL (≈ 149 µM) | 100%
CC[C@H]1OC(=O)[C@H](C)[C@@H](O[C@H]2C[C@@](C)(OC)C[C@H](C)O2)[C@H](C)[C@@H](O[C@@H]2O[C@H](C)C[C@H](N(C)C(C)C)[C@H]2O)[C@]2(C)CC(C)=C(O2)[C@H](C)C(=O)[C@]1(C)OC | 84% | 9% | 0.011 µM | – | 100%
CC[C@H]1OC(=O)[C@H](C)[C@@H](O[C@H]2C[C@@](C)(OC)[C@@H](O)[C@H](C)O2)[C@H](C)[C@@H](O[C@@H]2O[C@H](C)C[C@H](N(C)C(C)C)[C@H]2O)[C@](C)(O)C[C@@H](C)[C@H](OCCN)[C@H](C)[C@@H](O)[C@]1(C)O | 25% | – | 2.3 µM | 128 µg/mL (≈ 159 µM) | 76%
CC[C@H]1OC(=O)[C@H](C)[C@@H](O[C@H]2C[C@@](C)(OC)[C@@H](O)[C@H](C)O2)[C@H](C)[C@@H](O[C@@H]2O[C@H](C)C[C@H](N(C)C(C)C)[C@H]2O)[C@](C)(O)C[C@@H](C)[C@H](OCc2nc[nH]n2)[C@H](C)[C@@H](O)[C@]1(C)O | 8% | 97% | 0.054 µM | 128 µg/mL (≈ 151 µM) | 40%
CC[C@H]1OC(=O)[C@H](C)[C@@H](O[C@H]2C[C@@](C)(OC)[C@@H](O)[C@H](C)O2)[C@H](C)[C@@H](O[C@@H]2O[C@H](C)C[C@H](N(C)C(C)C)[C@H]2O)[C@](C)(O)C[C@@H](C)[C@H](OCc2csc(C)n2)[C@H](C)[C@@H](O)[C@]1(C)O | 63% | – | 0.48 µM | 128 µg/mL (≈ 146 µM) | 100%
CCOC(=O)NCCO[C@@H]1[C@H](C)[C@@H](O)[C@](C)(O)[C@@H](CC)OC(=O)[C@H](C)[C@@H](O[C@H]2C[C@@](C)(OC)[C@@H](O)[C@H](C)O2)[C@H](C)[C@@H](O[C@@H]2O[C@H](C)C[C@H](N(C)C(C)C)[C@H]2O)[C@](C)(O)C[C@H]1C | 67% | – | 0.1 µM | 64 µg/mL (≈ 72.8 µM) | 100%
CCNC(=O)NCCO[C@@H]1[C@H](C)[C@@H](O)[C@](C)(O)[C@@H](CC)OC(=O)[C@H](C)[C@@H](O[C@H]2C[C@@](C)(OC)[C@@H](O)[C@H](C)O2)[C@H](C)[C@@H](O[C@@H]2O[C@H](C)C[C@H](N(C)C(C)C)[C@H]2O)[C@](C)(O)C[C@H]1C | 20% | 88% | 0.1 µM | > 128 µg/mL | 57%
CC[C@H]1OC(=O)[C@H](C)[C@@H](O[C@H]2C[C@@](C)(OC)[C@@H](O)[C@H](C)O2)[C@H](C)[C@@H](O[C@@H]2O[C@H](C)C[C@H](N(C)C(C)C)[C@H]2O)[C@](C)(O)C[C@@H](C)[C@H](OCc2c[nH]cn2)[C@H](C)[C@@H](O)[C@]1(C)O | 48% | – | 0.063 µM | – | 98%
CC[C@H]1OC(=O)[C@H](C)[C@@H](O[C@H]2C[C@@](C)(OC)[C@@H](O)[C@H](C)O2)[C@H](C)[C@@H](O[C@@H]2O[C@H](C)C[C@H](N(C)C(C)C)[C@H]2O)[C@](C)(O)C[C@@H](C)[C@H](O)[C@H](C)[C@@H](O)[C@]1(C)O [3 9-DIHYDRO-N-DESMETHYL-N-ISOPROPYLERYTHROMYCIN A] | – | 85% | 0.26 µM | – | –
CC[C@H]1OC(=O)[C@H](C)[C@@H](O[C@H]2C[C@@](C)(OC)[C@@H](O)[C@H](C)O2)[C@H](C)[C@@H](O[C@@H]2O[C@H](C)C[C@H](N(C)C(C)C)[C@H]2O)[C@](C)(O)C[C@@H](C)[C@H](OCCNC(=N)N)[C@H](C)[C@@H](O)[C@]1(C)O | – | – | 3.6 µM | – | –
CC[C@H]1OC(=O)[C@H](C)[C@@H](O[C@H]2C[C@@](C)(OC)[C@@H](O)[C@H](C)O2)[C@H](C)[C@@H](O[C@@H]2O[C@H](C)C[C@H](N(C)C(C)C)[C@H]2O)[C@](C)(O)C[C@@H](C)[C@H](OCc2cc(C)on2)[C@H](C)[C@@H](O)[C@]1(C)O | 45% | 78% | 0.11 µM | 128 µg/mL (≈ 149 µM) | 90%
CC[C@H]1OC(=O)[C@H](C)[C@@H](O[C@H]2C[C@@](C)(OC)[C@@H](O)[C@H](C)O2)[C@H](C)[C@@H](O[C@@H]2O[C@H](C)C[C@H](N(C)C(C)C)[C@H]2O)[C@](C)(O)C[C@@H](C)[C@H](OCCNC=O)[C@H](C)[C@@H](O)[C@]1(C)O | 8% | 100% | 0.031 µM | > 128 µg/mL | 47%
CC[C@H]1OC(=O)[C@H](C)[C@@H](O[C@H]2C[C@@](C)(OC)[C@@H](O)[C@H](C)O2)[C@H](C)[C@@H](O[C@@H]2O[C@H](C)C[C@H](N(C)C(C)C)[C@H]2O)[C@](C)(O)C[C@@H](C)[C@H](OCC(=O)NC)[C@H](C)[C@@H](O)[C@]1(C)O | – | 89% | 0.058 µM | 128 µg/mL (≈ 153 µM) | –
CC[C@H]1OC(=O)[C@H](C)[C@@H](O[C@H]2C[C@@](C)(OC)CC(C)O2)[C@H](C)[C@@H](O[C@@H]2O[C@H](C)C[C@H](N(C)CC)[C@H]2O)C2(C)CC(C)=C(O2)[C@H](C)[C@@H](O)[C@H]1C (single isomer, unassigned) | – | 22% | 0.007 µM | – | –
CCNC(=S)NCCO[C@@H]1[C@H](C)[C@@H](O)[C@](C)(O)[C@@H](CC)OC(=O)[C@H](C)[C@@H](O[C@H]2C[C@@](C)(OC)[C@@H](O)[C@H](C)O2)[C@H](C)[C@@H](O[C@@H]2O[C@H](C)C[C@H](N(C)C(C)C)[C@H]2O)[C@](C)(O)C[C@H]1C | 36% | – | 0.22 µM | > 120 µg/mL | 88%
CC[C@H]1OC(=O)[C@H](C)[C@@H](O[C@H]2C[C@@](C)(OC)[C@@H](O)[C@H](C)O2)[C@H](C)[C@@H](O[C@@H]2O[C@H](C)C[C@H](N(C)C(C)C)[C@H]2O)[C@](C)(O)C[C@@H](C)[C@H](OCCNS(C)(=O)=O)[C@H](C)[C@@H](O)[C@]1(C)O | 12% | 94% | 0.24 µM | > 128 µg/mL | 79%
CCCNC(=S)NCCO[C@@H]1[C@H](C)[C@@H](O)[C@](C)(O)[C@@H](CC)OC(=O)[C@H](C)[C@@H](O[C@H]2C[C@@](C)(OC)[C@@H](O)[C@H](C)O2)[C@H](C)[C@@H](O[C@@H]2O[C@H](C)C[C@H](N(C)C(C)C)[C@H]2O)[C@](C)(O)C[C@H]1C | 53% | – | 0.21 µM | 128 µg/mL (≈ 141 µM) | 100%
CC[C@H]1OC(=O)[C@H](C)[C@@H](O[C@H]2C[C@@](C)(OC)[C@@H](O)[C@H](C)O2)[C@H](C)[C@@H](O[C@@H]2O[C@H](C)C[C@H](N(C)C(C)C)[C@H]2O)[C@](C)(O)C[C@@H](C)[C@H](OCCNC(C)C)[C@H](C)[C@@H](O)[C@]1(C)O | 40% | – | 2 µM | 64 µg/mL (≈ 75.4 µM) | 93%
CC[C@H]1OC(=O)[C@H](C)[C@@H](O[C@H]2C[C@@](C)(OC)[C@@H](O)[C@H](C)O2)[C@H](C)[C@@H](O[C@@H]2O[C@H](C)C[C@H](N(C)C)[C@H]2O)[C@](C)(O)C[C@@H](C)C(=O)[C@H](C)[C@@H](O)[C@]1(C)O [ERYTHROMYCIN] | – | 97% | 1.2 µM | – | –
